Columns and labels:
[1] = target: Cytochrome P450 3A4 (Homo sapiens, UniProt P08684); assay: Inhibition of human CYP3A4 by fluorescence assay
[2] = target: Cytochrome P450 2D6 (Homo sapiens, UniProt P10635); assay: Inhibition of human […] by fluorescence assay; type: ADME
Outline: (§1)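 Recombinant human P450 bactosomes (0.1 mg/mL) in 50 mM phosphate, pH 7.4. Test compound at 0.1-10 μM, preincubated 10 min at 37 °C with fluorogenic substrate: ethoxyresorufin 0.5 μM (1A2), FCA 50 μM (2C9), BMC 10 μM (2C19), MMC 10 μM (2D6).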

[3] = target: Sodium-dependent noradrenaline transporter (Homo sapiens, UniProt P23975); assay: Displacement of [3H]nisoxetine from human recombinant NET expressed in BacMam virus-transduced cells by scintillation proximity assay; type: cell-based
Sodium-dependent noradrenaline transporter, sequence (P23975 whole entry): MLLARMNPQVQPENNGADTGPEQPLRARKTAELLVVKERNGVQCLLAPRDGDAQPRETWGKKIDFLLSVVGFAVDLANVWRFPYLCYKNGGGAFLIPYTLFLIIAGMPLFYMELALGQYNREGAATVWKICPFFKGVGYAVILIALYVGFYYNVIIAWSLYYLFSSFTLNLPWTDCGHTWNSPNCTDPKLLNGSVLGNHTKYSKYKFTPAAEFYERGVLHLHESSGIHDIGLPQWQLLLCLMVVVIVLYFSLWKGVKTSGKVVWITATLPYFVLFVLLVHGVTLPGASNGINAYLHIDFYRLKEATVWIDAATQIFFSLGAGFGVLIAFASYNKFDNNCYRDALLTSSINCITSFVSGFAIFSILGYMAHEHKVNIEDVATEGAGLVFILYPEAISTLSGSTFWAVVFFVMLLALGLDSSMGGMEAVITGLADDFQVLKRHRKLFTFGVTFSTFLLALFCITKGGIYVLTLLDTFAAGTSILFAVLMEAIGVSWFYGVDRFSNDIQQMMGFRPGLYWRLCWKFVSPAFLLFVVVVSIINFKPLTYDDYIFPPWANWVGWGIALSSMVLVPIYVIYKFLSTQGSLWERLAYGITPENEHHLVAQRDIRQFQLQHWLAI
Outline: (§2)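 BacMam-transduced membranes in SPA format. SERT: 1 mg/mL beads, 6 μg/mL membranes, 3 nM [3H]citalopram. NET: 2 mg/mL beads, 40 μg/mL membranes, 10 nM [3H]nisoxetine. Incubated overnight at room temperature; pKi from pIC50 by Cheng-Prusoff.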

[4] = target: Cytochrome P450 2C9 (Homo sapiens, UniProt P11712); assay: Inhibition of human CYP2C9 by fluorescence assay; type: ADME; outline: as §1
Cytochrome P450 2C9, sequence (P11712 whole entry): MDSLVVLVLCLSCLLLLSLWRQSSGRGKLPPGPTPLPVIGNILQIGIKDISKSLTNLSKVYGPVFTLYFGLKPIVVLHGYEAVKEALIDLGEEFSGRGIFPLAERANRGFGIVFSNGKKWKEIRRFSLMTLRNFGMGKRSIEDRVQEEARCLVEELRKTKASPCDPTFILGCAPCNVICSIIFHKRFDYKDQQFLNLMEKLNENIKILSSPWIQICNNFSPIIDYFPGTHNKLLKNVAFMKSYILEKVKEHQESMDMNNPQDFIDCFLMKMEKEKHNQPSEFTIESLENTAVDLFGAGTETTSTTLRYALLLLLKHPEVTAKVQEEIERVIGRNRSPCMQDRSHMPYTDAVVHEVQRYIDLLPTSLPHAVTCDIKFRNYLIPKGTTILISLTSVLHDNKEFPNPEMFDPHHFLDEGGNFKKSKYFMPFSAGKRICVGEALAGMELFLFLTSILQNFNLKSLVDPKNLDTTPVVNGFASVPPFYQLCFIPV

[5] = target: T1, Cytochrome P450 1A2 (Homo sapiens, UniProt P05177); assay: Inhibition of human CYP1A2 by fluorescence assay; type: ADME; outline: as §1
T1 sequence (P05177 whole entry): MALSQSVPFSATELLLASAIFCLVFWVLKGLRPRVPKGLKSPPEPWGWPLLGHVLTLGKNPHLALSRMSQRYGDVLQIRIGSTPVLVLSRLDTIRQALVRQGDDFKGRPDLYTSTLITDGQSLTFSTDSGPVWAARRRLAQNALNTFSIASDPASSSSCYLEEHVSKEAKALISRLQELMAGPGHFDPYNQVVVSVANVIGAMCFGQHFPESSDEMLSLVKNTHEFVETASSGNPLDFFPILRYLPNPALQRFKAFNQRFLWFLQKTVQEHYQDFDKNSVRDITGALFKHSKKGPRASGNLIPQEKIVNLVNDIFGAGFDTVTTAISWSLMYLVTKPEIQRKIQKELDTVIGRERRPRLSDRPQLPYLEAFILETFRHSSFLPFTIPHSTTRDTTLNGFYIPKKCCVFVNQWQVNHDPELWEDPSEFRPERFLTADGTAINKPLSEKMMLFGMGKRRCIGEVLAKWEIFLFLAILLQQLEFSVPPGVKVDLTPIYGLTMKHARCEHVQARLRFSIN

[6] = target: Sodium-dependent serotonin transporter (Homo sapiens, UniProt P31645); assay: Displacement of [3H]citalopram from human recombinant SERT expressed in BacMam virus-transduced cells by scintillation proximity assay; type: cell-based; outline: as §2
Sodium-dependent serotonin transporter, sequence (P31645 whole entry): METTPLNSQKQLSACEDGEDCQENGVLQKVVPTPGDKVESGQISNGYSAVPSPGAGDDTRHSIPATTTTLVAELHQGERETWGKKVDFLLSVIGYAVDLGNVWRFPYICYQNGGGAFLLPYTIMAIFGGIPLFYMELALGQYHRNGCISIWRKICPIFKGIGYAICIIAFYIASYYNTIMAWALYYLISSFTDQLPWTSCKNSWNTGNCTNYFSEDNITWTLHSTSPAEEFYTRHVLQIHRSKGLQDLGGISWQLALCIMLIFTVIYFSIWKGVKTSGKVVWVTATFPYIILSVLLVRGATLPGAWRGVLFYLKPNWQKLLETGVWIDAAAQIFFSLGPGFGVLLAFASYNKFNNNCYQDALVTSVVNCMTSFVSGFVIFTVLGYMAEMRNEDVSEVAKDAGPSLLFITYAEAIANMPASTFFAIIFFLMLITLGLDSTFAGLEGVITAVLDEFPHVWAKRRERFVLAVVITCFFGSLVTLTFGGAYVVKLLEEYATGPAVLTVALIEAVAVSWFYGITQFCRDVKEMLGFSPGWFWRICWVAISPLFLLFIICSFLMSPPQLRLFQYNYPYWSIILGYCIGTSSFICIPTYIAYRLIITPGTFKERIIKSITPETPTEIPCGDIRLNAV

[7] = target: Cytochrome P450 2C19 (Homo sapiens, UniProt P33261); assay: Inhibition of human CYP2C19 by fluorescence assay; type: ADME; outline: as §1
Cytochrome P450 2C19, sequence (P33261 whole entry): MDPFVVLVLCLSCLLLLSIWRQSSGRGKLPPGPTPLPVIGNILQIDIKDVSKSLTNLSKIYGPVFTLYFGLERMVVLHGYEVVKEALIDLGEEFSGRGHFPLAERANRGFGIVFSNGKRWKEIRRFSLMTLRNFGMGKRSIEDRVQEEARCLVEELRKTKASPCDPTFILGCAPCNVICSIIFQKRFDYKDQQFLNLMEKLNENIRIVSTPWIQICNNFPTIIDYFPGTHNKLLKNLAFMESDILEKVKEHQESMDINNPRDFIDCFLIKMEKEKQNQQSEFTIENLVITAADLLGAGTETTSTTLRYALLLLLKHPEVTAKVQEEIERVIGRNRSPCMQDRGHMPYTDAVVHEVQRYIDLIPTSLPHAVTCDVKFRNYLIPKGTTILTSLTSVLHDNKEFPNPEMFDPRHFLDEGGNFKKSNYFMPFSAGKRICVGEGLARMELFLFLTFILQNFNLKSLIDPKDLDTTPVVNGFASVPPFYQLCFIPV

[8] = target: Sodium-dependent dopamine transporter (Homo sapiens, UniProt Q01959); assay: Displacement of [3H]WIN-35428 from human recombinant DAT expressed in BacMam virus-transduced cells by scintillation proximity assay; type: cell-based
Sodium-dependent dopamine transporter, sequence (Q01959 whole entry): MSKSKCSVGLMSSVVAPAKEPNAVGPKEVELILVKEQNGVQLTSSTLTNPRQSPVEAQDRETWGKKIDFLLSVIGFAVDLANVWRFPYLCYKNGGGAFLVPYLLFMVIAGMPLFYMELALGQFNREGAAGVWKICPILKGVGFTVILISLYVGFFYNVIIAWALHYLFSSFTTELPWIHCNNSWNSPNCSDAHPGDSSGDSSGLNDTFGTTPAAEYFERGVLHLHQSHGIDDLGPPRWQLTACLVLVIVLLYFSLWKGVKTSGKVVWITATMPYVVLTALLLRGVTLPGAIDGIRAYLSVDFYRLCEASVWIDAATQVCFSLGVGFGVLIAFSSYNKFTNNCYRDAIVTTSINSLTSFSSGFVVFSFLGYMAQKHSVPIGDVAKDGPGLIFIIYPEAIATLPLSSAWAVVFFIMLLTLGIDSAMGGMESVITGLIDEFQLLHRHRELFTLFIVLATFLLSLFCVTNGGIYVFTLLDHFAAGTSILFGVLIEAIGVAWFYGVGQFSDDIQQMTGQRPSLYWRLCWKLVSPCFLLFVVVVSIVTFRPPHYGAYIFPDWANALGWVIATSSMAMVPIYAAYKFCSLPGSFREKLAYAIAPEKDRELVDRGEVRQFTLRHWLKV

Cytochrome P450 2D6, sequence (P10635 whole entry): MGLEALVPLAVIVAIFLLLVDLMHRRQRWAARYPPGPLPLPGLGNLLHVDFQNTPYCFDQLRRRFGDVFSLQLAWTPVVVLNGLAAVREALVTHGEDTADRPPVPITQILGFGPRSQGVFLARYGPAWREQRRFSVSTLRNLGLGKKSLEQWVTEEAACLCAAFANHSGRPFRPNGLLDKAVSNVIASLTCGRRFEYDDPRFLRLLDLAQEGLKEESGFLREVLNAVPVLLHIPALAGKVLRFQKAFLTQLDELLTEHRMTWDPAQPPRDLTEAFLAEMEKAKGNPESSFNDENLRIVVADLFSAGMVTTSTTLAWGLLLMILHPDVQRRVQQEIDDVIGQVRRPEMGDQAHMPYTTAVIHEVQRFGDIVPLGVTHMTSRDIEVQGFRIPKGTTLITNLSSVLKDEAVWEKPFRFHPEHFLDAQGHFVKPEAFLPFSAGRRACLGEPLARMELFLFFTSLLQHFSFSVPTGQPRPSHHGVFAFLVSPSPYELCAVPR
Cytochrome P450 3A4, sequence (P08684 whole entry): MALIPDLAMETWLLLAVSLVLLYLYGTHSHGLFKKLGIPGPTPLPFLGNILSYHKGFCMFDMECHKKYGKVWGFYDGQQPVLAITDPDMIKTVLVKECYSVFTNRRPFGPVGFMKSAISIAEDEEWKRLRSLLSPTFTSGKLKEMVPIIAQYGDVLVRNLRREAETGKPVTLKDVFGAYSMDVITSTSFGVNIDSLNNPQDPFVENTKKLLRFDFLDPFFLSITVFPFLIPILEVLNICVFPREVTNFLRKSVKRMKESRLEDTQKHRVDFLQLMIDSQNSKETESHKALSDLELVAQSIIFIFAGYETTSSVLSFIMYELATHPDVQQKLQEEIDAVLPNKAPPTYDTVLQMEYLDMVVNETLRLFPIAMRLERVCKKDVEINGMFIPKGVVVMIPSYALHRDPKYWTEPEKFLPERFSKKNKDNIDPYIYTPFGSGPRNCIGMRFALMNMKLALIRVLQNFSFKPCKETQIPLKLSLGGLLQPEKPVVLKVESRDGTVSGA

| Structure (SMILES) | IC50 [1] | IC50 [2] | Ki [3] | IC50 [4] | IC50 [5] | Ki [6] | IC50 [7] | Ki [8] | pKi [8] |
| --- | --- | --- | --- | --- | --- | --- | --- | --- | --- |
| Clc1ccc([C@@]2(COC3CCC3)[C@@H]3CNC[C@@H]32)cc1Cl | 3000 nM | > 10000 nM | 2.51 nM | > 10000 nM | > 10000 nM | 0.398 nM | > 10000 nM | 6.31 nM | – |
| CC(C)OCC[C@]1(c2ccc(Cl)c(Cl)c2)[C@@H]2CNC[C@@H]21 | – | – | 1.58 nM | – | – | 0.316 nM | – | 6.31 nM | – |
| Clc1ccc([C@@]2(COCC3CC3)[C@@H]3CNC[C@@H]32)cc1Cl | – | 1000 nM | 7.94 nM | > 10000 nM | > 10000 nM | 0.631 nM | > 10000 nM | 10 nM | – |
| COCC[C@]1(c2ccc(Cl)c(Cl)c2)[C@@H]2CNC[C@@H]21 | – | – | 7.94 nM | – | – | 0.316 nM | – | 10 nM | – |
| CCOCC[C@]1(c2ccc(Cl)c(Cl)c2)[C@@H]2CNC[C@@H]21 | – | < 100 nM | 7.94 nM | – | – | 0.501 nM | – | 15.8 nM | – |
| FC(F)(F)COC[C@]1(c2ccc(Cl)c(Cl)c2)[C@@H]2CNC[C@@H]21 | – | 300 nM | 25.1 nM | – | – | 1 nM | – | 25.1 nM | – |
| Clc1ccc([C@@]2(CCOC3CCC3)[C@@H]3CNC[C@@H]32)cc1Cl | – | – | 3.98 nM | – | – | 0.2 nM | – | 6.31 nM | – |
| COCC[C@H]1[C@]2(C)CNC[C@]12c1ccc(Cl)c(Cl)c1 (racemic) | – | – | 3.16 nM | – | – | 0.794 nM | – | 63.1 nM | – |
| OC[C@@H]1[C@@H]2CNC[C@]12c1ccc(Cl)c(Cl)c1 (racemic) | – | – | 182 nM | – | – | 51.3 nM | – | 479 nM | – |
| Cc1cnc([C@H]2[C@@H]3CNC[C@@]32c2ccc(Cl)c(Cl)c2)o1 (racemic) | – | – | 20 nM | – | – | 15.8 nM | – | 126 nM | – |
| CCC(C)OCC[C@]1(c2ccc(Cl)c(Cl)c2)[C@@H]2CNC[C@@H]21 (mixture of isomers) | – | – | 3.98 nM | – | – | 0.316 nM | – | 5.01 nM | – |
| CCOCC[C@H]1[C@@H]2CNC[C@]12c1ccc(Cl)c(Cl)c1 (racemic) | – | – | 3.98 nM | – | – | 0.794 nM | – | 79.4 nM | – |
| OCC[C@H]1[C@@H]2CNC[C@]12c1ccc(Cl)c(Cl)c1 (racemic) | – | – | 7.94 nM | – | – | 2.51 nM | – | 79.4 nM | – |
| CCC(C)OC[C@]1(c2ccc(Cl)c(Cl)c2)[C@@H]2CNC[C@@H]21 (mixture of isomers) | – | – | 2 nM | – | – | 0.251 nM | – | 7.94 nM | – |
| Fc1ccc(OC[C@H]2[C@@H]3CNC[C@@]32c2ccc(Cl)c(Cl)c2)cc1 (racemic) | – | – | 39.8 nM | – | – | 1.26 nM | – | 79.4 nM | – |
| CCC[C@H]1[C@@H]2CNC[C@]12c1ccc(Cl)c(Cl)c1 (racemic) | – | – | 2 nM | – | – | 1 nM | – | 25.1 nM | – |
| COC[C@@H]1[C@@H]2CNC[C@]12c1ccc(Cl)c(Cl)c1 (racemic) | – | – | 1290 nM | – | – | 72.4 nM | – | 661 nM | – |
| Clc1ccc([C@]23CNC[C@H]2[C@@H]3COC2CCCCC2)cc1Cl (racemic) | – | – | 2 nM | – | – | 1 nM | – | 20 nM | – |
| OC[C@H]1[C@@H]2CNC[C@]12c1ccc(Cl)c(Cl)c1 (racemic) | – | – | 28.8 nM | – | – | 15.5 nM | – | 457 nM | – |
| Clc1ccc([C@]23CNC[C@H]2[C@H]3COCC2CC2)cc1Cl (racemic) | – | – | 126 nM | – | – | 31.6 nM | – | 501 nM | – |
| CN(C)C[C@H]1[C@@H]2CNC[C@@]21c1ccc(Cl)c(Cl)c1 (racemic) | – | – | 31.6 nM | – | – | 3.98 nM | – | 631 nM | – |
| COCC[C@H]1[C@@]2(c3ccc(Cl)c(Cl)c3)CNC[C@]12C (relative stereo) | – | – | 1000 nM | – | – | 31.6 nM | – | 126 nM | – |
| Clc1ccc([C@]23CNC[C@H]2[C@@H]3COC2CCCC2)cc1Cl (relative stereo) | – | – | 0.158 nM | – | – | 0.251 nM | – | 2.51 nM | – |

| Structure (SMILES) | IC50 [1] | IC50 [2] | Ki [3] | IC50 [4] | IC50 [5] | Ki [6] | IC50 [7] | Ki [8] | pKi [8] |
| --- | --- | --- | --- | --- | --- | --- | --- | --- | --- |
| CSC[C@H]1[C@@H]2CNC[C@@]21c1ccc(Cl)c(Cl)c1 (relative stereo) | – | – | 1.58 nM | – | – | 0.398 nM | – | 39.8 nM | – |
| Clc1ccc([C@]23CNC[C@H]2[C@@H]3COCC2CC2)cc1Cl (relative stereo) | – | – | 15.8 nM | – | – | 5.01 nM | – | 200 nM | – |
| CCCOC[C@H]1[C@@H]2CNC[C@@]21c1ccc(Cl)c(Cl)c1 (relative stereo) | – | – | 31.6 nM | – | – | 9.55 nM | – | 251 nM | – |
| CC(C)OC[C@H]1[C@@H]2CNC[C@@]21c1ccc(Cl)c(Cl)c1 (relative stereo) | – | – | 200 nM | – | – | 39.8 nM | – | 251 nM | – |
| CCOC[C@H]1[C@@H]2CN(C)C[C@]12c1ccc(Cl)c(Cl)c1 (relative stereo) | – | – | 15.8 nM | – | – | 1.26 nM | – | 39.8 nM | – |
| CCOC[C@H]1[C@@H]2CNC[C@@]21c1ccc(Cl)c(Cl)c1 (relative stereo) | > 9000 nM | 4000 nM | 1.58 nM | > 9000 nM | > 9000 nM | 0.398 nM | > 9000 nM | 25.1 nM | – |
| Clc1ccc([C@]23CNC[C@H]2[C@@H]3COC2CCC2)cc1Cl (relative stereo) | – | – | 0.501 nM | – | – | 0.316 nM | – | 3.98 nM | – |
| COC[C@H]1[C@@H]2CNC[C@@]21c1ccc2ccccc2c1 (relative stereo) | – | – | 316 nM | – | – | 12.6 nM | – | 398 nM | – |
| Clc1ccc([C@@]23CNC[C@@H]2[C@H]3COC2CCC2)cc1Cl (stereo in doubt) | – | – | 158 nM | – | – | 25.1 nM | – | 251 nM | – |
| COC[C@H]1[C@@H]2CNC[C@@]21c1ccc(Cl)c(Cl)c1 (stereo in doubt) | – | – | 3.16 nM | – | – | 1.51 nM | – | 110 nM | – |
| Clc1ccc([C@]23CNC[C@H]2[C@@H]3COC2CCCC2)cc1Cl (stereo in doubt) | – | – | 0.794 nM | – | – | 0.501 nM | – | 6.31 nM | – |
| Clc1ccc([C@@]23CNC[C@@H]2[C@H]3COC2CCCC2)cc1Cl (stereo in doubt) | – | – | 12.6 nM | – | – | 7.94 nM | – | 100 nM | – |
| Cc1csc(C[C@H]2[C@@H]3CNC[C@@]32c2ccc(Cl)c(Cl)c2)n1 (stereo in doubt) | – | – | 0.316 nM | – | – | 0.2 nM | – | – | 7.7 |
| CCCOC[C@@H]1[C@H]2CNC[C@]21c1ccc(Cl)c(Cl)c1 (stereo in doubt) | – | – | 0.631 nM | – | – | 0.251 nM | – | 12.6 nM | – |
| CSC[C@H]1[C@@H]2CNC[C@@]21c1ccc(Cl)c(Cl)c1 (stereo in doubt) | – | – | 5.01 nM | – | – | 0.794 nM | – | 79.4 nM | – |
| CSC[C@@H]1[C@H]2CNC[C@]21c1ccc(Cl)c(Cl)c1 (stereo in doubt) | – | – | 316 nM | – | – | 25.1 nM | – | 63.1 nM | – |
| COC[C@@H]1[C@H]2CNC[C@]21c1ccc(Cl)c(Cl)c1 (stereo in doubt) | – | – | 224 nM | – | – | 25.7 nM | – | 513 nM | – |
| Clc1ccc([C@]23CNC[C@H]2[C@@H]3COCC2CC2)cc1Cl (stereo in doubt) | – | – | 1.95 nM | – | – | 0.955 nM | – | 25.1 nM | – |
| CCCOC[C@H]1[C@@H]2CNC[C@@]21c1ccc(Cl)c(Cl)c1 (stereo in doubt) | – | – | 0.501 nM | – | – | 0.501 nM | – | 20 nM | – |
| CC(C)OC[C@H]1[C@@H]2CNC[C@@]21c1ccc(Cl)c(Cl)c1 (stereo in doubt) | – | – | 0.398 nM | – | – | 0.2 nM | – | 7.94 nM | – |
| Cc1csc(C[C@@H]2[C@H]3CNC[C@]32c2ccc(Cl)c(Cl)c2)n1 (stereo in doubt) | – | – | 79.4 nM | – | – | 15.8 nM | – | 50.1 nM | – |
| Clc1ccc([C@]23CNC[C@H]2[C@@H]3COC2CCC2)cc1Cl (stereo in doubt) | – | – | 1.26 nM | – | – | 0.631 nM | – | 12.6 nM | – |
| COC[C@H]1[C@@H]2CNC[C@@]21c1ccc2ccccc2c1 (stereo in doubt) | – | – | 1 nM | – | – | 0.158 nM | – | 50.1 nM | – |

Reference: ChEMBL document CHEMBL1157620, “1-(Aryl)-6-[alkoxyalkyl]-3-azabicyclo[3.1.0]hexanes and 6-(aryl)-6-[alkoxyalkyl]-3-azabicyclo[3.1.0]hexanes: a new series of potent and selective triple reuptake inhibitors” (J Med Chem, 2010)
